# Rows were chosen to be rich in hits. Some 5.4% of all compounds tested hit in one or more screens of this group.
# T cruzi inh = blocks replication of Trypanosoma cruzi. inhibition, % (concentration not given with the values). AID 1885. 300,000 compounds, 1.4% hits. T. cruzi beta-gal in NIH3T3, luminescence, 90 h;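 active means mean inhibition across valid replicates above about 55%, limit read from the data; inconclusive means mean below that limit but half or more replicates reach it; inactive means mean below it, under half of replicates reach it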;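 further: signal also drops with host cell toxicity which is not excluded here; 0% = plate median of DMSO wells and 100% = zero luminescence signal; higher percent means less beta-gal luminescence so fewer parasites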
#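 compound dosing = single 50 nL compound addition per well in DMSO | material = NIH/3T3 host cells with β-galactosidase reporter T. cruzi | input = 5,000 host fibroblasts per well | timing = ≥90 h infection period, 3 h prior cell attachment | read-out basis = percent inhibition of parasite-derived β-gal signal | detection = GalScreen β-gal luminescence, detergent lysis, 60 min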
# Mdm2-MdmX inh = disrupts the human Mdm2-MdmX interaction; SaOS-2 split-luciferase Mdm2/MdmX complementation, luminescence; AID 485346; inhibition, % at 8 µM; 330,000 compounds, 3% hits;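 active means inhibition of at least 50% at 8 µM in the primary screen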
# Target sequence (O15151 whole entry, looked up): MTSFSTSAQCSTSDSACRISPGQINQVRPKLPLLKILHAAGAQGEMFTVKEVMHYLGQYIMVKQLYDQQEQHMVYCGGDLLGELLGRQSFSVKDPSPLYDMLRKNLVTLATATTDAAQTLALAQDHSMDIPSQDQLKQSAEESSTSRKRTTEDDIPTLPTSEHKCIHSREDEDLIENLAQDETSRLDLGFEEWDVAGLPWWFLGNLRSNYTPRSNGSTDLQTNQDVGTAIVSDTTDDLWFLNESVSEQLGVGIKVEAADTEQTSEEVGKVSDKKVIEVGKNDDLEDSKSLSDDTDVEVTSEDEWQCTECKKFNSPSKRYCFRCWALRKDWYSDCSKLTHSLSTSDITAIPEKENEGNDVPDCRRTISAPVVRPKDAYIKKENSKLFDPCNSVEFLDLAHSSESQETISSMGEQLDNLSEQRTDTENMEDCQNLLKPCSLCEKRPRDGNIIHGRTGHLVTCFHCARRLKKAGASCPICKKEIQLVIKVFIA
# Target sequence (Q00987 whole entry, looked up): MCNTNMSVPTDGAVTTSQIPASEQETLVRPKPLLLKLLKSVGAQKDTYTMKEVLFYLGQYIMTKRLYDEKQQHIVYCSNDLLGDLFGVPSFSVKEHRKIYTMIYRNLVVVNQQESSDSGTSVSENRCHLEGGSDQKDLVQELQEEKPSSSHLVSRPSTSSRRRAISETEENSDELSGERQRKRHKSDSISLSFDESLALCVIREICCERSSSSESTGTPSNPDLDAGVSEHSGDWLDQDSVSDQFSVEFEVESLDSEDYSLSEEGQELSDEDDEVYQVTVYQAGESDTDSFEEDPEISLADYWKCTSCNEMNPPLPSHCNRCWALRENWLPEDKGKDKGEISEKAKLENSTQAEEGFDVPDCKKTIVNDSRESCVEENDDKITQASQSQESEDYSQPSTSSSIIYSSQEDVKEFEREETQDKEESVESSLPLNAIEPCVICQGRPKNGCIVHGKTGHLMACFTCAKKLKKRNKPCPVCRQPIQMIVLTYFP
# aSyn 5UTR inh = 5' untranslated region of α-synuclein, MLPCN primary screen; alpha-synuclein 5'UTR reporter, inhibitor activity; inhibition, % (tested at 7.5 µM); 300,000 compounds, 0.82% hits; AID 1813; in the data active means inhibition above about 60%; inconclusive means no clear call, values can overlap the other calls;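 further: H4 neuroglioblastoma cells stably carrying SNCA 5'UTR luciferase fusion; 0% = DMSO wells and 100% = positive control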
# SKKanGAS inh = blocks kanamycin growth of S. pyogenes SKKanGAS strain | BacTiter-Glo, 6 h | inhibition, % at 7.5 µM | 300,000 compounds, 1.3% hits | AID 1662;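 active means mean replicate score, as percent of positive control median, at least 50; inconclusive means mean below 50 but one replicate at or above 50; inactive means mean and every replicate below 50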;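 further: strain carries kanamycin resistance gene driven by streptokinase promoter and grows in 40 µg/ml kanamycin; loss of luminescence reflects streptokinase promoter inhibition or plain growth inhibition; 0% = median of DMSO wells and 100% = positive control at its reference dose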
# CSC inhib = cancer stem cell inhibition; cancer stem cell-like cells viability, luminescence; inhibition, % at 7.5 µM; 300,000 compounds, 1.1% hits; in the data active means inhibition above about 75%; inconclusive means no clear call, values can overlap the other calls; tested in HMLE shEcad cells
# Starred values were filed as active, the others as inactive; ? = inconclusive; nt = not tested or not shown.
SMILES,T cruzi inh,Mdm2-MdmX inh,aSyn 5UTR inh,SKKanGAS inh,CSC inhib
COc1ccc(NC(=O)c2cc(S(=O)(=O)N3CCc4ccccc43)cn2C)cc1,0,29,12,3,-7
CCOc1cc(CNCCCN2CCOCC2)ccc1OCC(=O)NC(C)(C)C,63*,-5,-28,-4,-10
COc1ccc(Cn2c(-c3ccco3)nc3oc4ccccc4c(=O)c3c2=O)cc1,1,-14,-22,?,-3
Nc1ccc(N2CCCC2)c(S(=O)(=O)Nc2cccc(C(F)(F)F)c2)c1,nt,-14,nt,nt,-16
Cc1cc(Nc2ccccc2)nc(N2CCN(C(=O)c3ccc4c(c3)OCO4)CC2)n1,0,9,6,-14,8
Cc1nc(C(=O)NC2CCCCC2)sc1C1(C)CC(c2cccnc2)=NO1 (centres undefined),61*,12,17,9,2
Cc1cccc(-c2noc(CCCC(=O)N3CCOCC3)n2)c1,-2,-2,22,nt,-4
O=C(NCCOc1ccccc1)c1cc(C(=O)NCCOc2ccccc2)cc([N+](=O)[O-])c1,68*,35,7,4,13
CC(=O)O[C@H]1C(=O)[C@@]2(C)C([C@H](OC(=O)c3ccccc3)[C@]3(O)C[C@H](OC(=O)[C@H](O)[C@@H](NC(=O)c4ccccc4)c4ccccc4)C(C)=C1C3(C)C)[C@]1(OC(C)=O)CO[C@@H]1C[C@H]2O (some centres undefined),61*,42,102*,9,49
Cc1oc2c(c1C(=O)c1ccc(Cl)cc1)C(=O)C(=O)c1ccccc1-2,?,nt,-87,75*,nt
CCCCn1c(N)c(N(CC(C)C)C(=O)CCNC(=O)c2ccc(Br)cc2)c(=O)[nH]c1=O,-5,14,6,1,-11
Fc1ccc(-c2nn(-c3ccccc3)cc2CNCc2ccccc2)cc1,?,38,4,5,-11
COc1ccc(N/C=C2\CCOC2=O)cc1,-10,-14,21,1,nt
Cc1cccc(N=N/C(=C\O)C(=O)c2ccc(Br)cc2)c1,-14,40,-16,53*,-5
CCOc1ccc(-n2c(-c3ccc(Cl)cc3)c[n+]3c2SCC3)cc1,62*,3,-25,-3,-16
Cc1ccc(S(=O)(=O)NCc2ccc3c(c2)cc(C)n3C)cc1,64*,16,-1,6,-7
CCCN1CCc2c(sc(NC(=O)c3ccc(S(=O)(=O)N4CCN(C(=O)OCC)CC4)cc3)c2C(N)=O)C1,14,-18,6,57*,-8
O=S(=O)(NCc1ccc2c(c1)OCO2)c1cccc2cccnc12,-2,-36,6,-3,29
O=C(c1ccc2c(c1)OCO2)C1CCCN(Cc2cccn2-c2cccnc2)C1 (centres undefined),58*,2,24,7,-16
NNc1nc(-c2ccccc2)cs1,63*,25,-92,13,7
O=C(Nc1nc2ccccc2[nH]1)c1ccc(Cl)cc1,-3,-8,66*,18,22
Cc1ccc(-n2ncc(Br)c(Br)c2=O)cc1,75*,nt,55,-2,nt
O=C(NCc1ccccn1)Nc1cc(Cl)cc(Cl)c1,3,18,9,77*,7
COc1ccccc1CNC(=O)COc1cc2c(c3oc(=O)cc(C)c13)CCC(C)(C)O2,28,39,41,16,2
Cc1ccnc(NC(=O)c2sc3ccccc3c2Cl)c1,-20,17,78*,-13,14
SMILES,T cruzi inh,Mdm2-MdmX inh,aSyn 5UTR inh,SKKanGAS inh,CSC inhib
COc1ccc(CC(=O)Nc2cc(S(=O)(=O)N3CCCC3)ccc2Cl)c(OC)c1,nt,-2,nt,nt,nt
CCOc1ccccc1N1CCN(C(=O)c2ccncc2)CC1,-21,-3,45,-9,nt
Cc1ccc(NC(=O)c2ccc(C#CC3(O)CCCCC3)cc2)cc1C,?,6,6,51*,nt
CC(C)(C)c1ccc(C(=O)Nc2nnc(Cc3c[nH]c4ccccc34)s2)cc1,28,-2,-11,24,96*
Cc1ccc(Cl)cc1NC(=S)N/N=C/c1cccc2ccccc12,59*,40,38,80*,?
CCNC(=S)N1N=C2c3ccccc3CCC2C1c1ccc(F)cc1 (centres undefined),-8,43,47,39,82*
Cc1ccc(NP(=O)(c2ccc(N(C)C)cc2NC(=O)c2cccs2)N2CCOCC2)cc1 (centres undefined),57*,10,-91,5,33
On1c(-c2ccc(Cl)cc2)nc2ccccc21,-5,-14,-146,5,7
CC1Sc2ccc(S(=O)(=O)NCCc3ccc(Cl)cc3)cc2NC1=O (centres undefined),2,3,-3,-25,-27

# Source: PubChem (several laboratories)
